Experimental data taken from ChEMBL document CHEMBL5696444 (Nat Commun, 2017).
Calls of active or inactive are those of the source. No cut-off for these calls is given here.

What was measured:
HCT-116 [1] = assay: Induction of apoptosis in human HCT-116 cells assessed as viable cells at 0.1 uM incubated for > 6 hrs by annexin V/PI staining based analysis (Rvb=90.04%); type: functional; settings: read-out: Activity
HCT-116 [2] = assay: Induction of apoptosis in human HCT-116 cells assessed as necrosis cells at 0.5 uM incubated for > 6 hrs by annexin V/PI staining based analysis (Rvb=0.55%); type: functional
HCT-116 [3] = assay: Induction of apoptosis in human HCT-116 cells assessed as viable cells at 10 uM incubated for > 6 hrs by annexin V/PI staining based analysis (Rvb=90.04%); type: functional; settings: read-out: Activity
[4] = biological target: Aurora kinase A (Homo sapiens) (UniProt O14965); assay: Inhibition of AURKA (unknown origin) at 100 nM in the presence of ATP by Kinome scan method relative to control
[5] = biological target: Cyclin-dependent kinase 1/cyclin B1 (Homo sapiens) (UniProt P06493+P14635); assay: Inhibition of CDK1/cyclin B (unknown origin) at 1000 nM in the presence of ATP by Kinome scan method relative to control; type: protein-complex assay
Cyclin-dependent kinase 1/cyclin B1 (Homo sapiens), sequence (P06493 whole entry, looked up): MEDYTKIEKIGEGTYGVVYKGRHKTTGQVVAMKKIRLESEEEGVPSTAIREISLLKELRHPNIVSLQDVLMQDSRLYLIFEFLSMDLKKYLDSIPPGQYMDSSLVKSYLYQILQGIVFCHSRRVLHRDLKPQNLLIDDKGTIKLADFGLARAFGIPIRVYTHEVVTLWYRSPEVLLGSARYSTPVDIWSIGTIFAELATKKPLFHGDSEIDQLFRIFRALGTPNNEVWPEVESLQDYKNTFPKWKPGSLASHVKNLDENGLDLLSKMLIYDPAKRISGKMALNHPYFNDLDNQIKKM
Cyclin-dependent kinase 1/cyclin B1 (Homo sapiens), sequence (P14635 whole entry, looked up): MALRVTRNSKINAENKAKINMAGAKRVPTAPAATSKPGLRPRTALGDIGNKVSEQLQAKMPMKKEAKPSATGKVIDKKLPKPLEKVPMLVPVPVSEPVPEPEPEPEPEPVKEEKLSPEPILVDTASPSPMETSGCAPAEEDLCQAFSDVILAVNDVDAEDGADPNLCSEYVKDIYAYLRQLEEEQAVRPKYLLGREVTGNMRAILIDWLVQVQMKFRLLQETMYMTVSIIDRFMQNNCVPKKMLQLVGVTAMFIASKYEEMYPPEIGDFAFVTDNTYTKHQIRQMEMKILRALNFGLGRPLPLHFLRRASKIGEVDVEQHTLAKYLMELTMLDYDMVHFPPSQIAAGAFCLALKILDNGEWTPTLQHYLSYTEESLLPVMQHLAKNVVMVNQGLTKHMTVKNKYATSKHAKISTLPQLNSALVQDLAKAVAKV

[6] = biological target: Cyclin-dependent kinase 5/CDK5 activator 1 (Homo sapiens) (UniProt Q00535+Q15078); assay: Inhibition of CDK5/p35 (unknown origin) at 1000 nM in the presence of ATP by Kinome scan method relative to control; type: protein-complex assay
Cyclin-dependent kinase 5/CDK5 activator 1 (Homo sapiens), sequence (Q00535 whole entry): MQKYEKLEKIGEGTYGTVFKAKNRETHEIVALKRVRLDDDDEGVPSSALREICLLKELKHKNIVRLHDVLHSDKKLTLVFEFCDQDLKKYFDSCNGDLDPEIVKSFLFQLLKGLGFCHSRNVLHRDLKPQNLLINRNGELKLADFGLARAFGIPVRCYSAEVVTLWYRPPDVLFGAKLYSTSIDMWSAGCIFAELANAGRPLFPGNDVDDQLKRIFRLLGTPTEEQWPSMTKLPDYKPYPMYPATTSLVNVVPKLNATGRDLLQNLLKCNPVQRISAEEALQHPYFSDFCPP
Cyclin-dependent kinase 5/CDK5 activator 1 (Homo sapiens), sequence (Q15078 99-307 partner limits assumed): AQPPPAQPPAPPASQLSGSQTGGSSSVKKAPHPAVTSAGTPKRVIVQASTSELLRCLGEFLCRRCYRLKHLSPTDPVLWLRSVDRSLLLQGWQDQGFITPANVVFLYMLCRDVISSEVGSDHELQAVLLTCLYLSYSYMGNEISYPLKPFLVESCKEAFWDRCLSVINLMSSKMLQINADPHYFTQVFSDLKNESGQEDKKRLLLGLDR

[7] = biological target: Serine/threonine-protein kinase Chk1 (Homo sapiens) (UniProt O14757); assay: Inhibition of CHEK1 (unknown origin) at 100 nM in the presence of ATP by Kinome scan method relative to control
[8] = biological target: Ephrin type-A receptor 1 (Homo sapiens) (UniProt P21709); assay: Inhibition of EPHA1 (unknown origin) at 1000 nM in the presence of ATP by Kinome scan method relative to control
[9] = biological target: Ephrin type-A receptor 2 (Homo sapiens) (UniProt P29317); assay: Inhibition of EPHA2 (unknown origin) at 1000 nM in the presence of ATP by Kinome scan method relative to control
Ephrin type-A receptor 2 (Homo sapiens), sequence (P29317 whole entry): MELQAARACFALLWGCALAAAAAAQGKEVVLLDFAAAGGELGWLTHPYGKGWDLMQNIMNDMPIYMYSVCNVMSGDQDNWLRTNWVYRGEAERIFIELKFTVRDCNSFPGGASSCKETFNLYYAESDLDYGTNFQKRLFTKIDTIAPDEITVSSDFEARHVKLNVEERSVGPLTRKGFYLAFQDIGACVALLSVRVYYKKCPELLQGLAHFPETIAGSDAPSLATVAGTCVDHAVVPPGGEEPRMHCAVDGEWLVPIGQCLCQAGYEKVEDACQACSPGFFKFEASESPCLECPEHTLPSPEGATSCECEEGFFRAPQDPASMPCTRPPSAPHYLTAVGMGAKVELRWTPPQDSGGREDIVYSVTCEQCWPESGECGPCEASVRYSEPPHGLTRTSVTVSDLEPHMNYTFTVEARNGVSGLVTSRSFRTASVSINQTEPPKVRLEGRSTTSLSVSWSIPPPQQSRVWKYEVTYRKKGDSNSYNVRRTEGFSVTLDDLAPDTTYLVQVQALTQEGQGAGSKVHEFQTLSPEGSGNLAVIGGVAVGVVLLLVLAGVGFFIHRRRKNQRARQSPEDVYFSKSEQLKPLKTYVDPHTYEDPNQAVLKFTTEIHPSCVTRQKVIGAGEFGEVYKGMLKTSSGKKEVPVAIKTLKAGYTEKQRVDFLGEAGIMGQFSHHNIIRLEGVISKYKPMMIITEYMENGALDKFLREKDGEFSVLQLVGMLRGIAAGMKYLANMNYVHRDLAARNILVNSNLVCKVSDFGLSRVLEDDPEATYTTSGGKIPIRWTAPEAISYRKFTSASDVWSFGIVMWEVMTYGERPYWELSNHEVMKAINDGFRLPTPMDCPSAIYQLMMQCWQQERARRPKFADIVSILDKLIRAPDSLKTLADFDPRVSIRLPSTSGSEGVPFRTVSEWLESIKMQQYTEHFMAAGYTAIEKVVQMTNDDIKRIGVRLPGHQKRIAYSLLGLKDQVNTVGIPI

[10] = biological target: Glycogen synthase kinase-3 beta (Homo sapiens) (UniProt P49841); assay: Inhibition of GSK3B (unknown origin) at 100 nM in the presence of ATP by Kinome scan method relative to control
[11] = biological target: Interleukin-1 receptor-associated kinase 4 (Homo sapiens) (UniProt Q9NWZ3); assay: Inhibition of IRAK4 (unknown origin) at 100 nM in the presence of ATP by Kinome scan method relative to control
[12] = biological target: Mast/stem cell growth factor receptor Kit (Homo sapiens) (UniProt P10721); assay: Inhibition of KIT (unknown origin) at 1000 nM in the presence of ATP by Kinome scan method relative to control
[13] = biological target: Dual specificity mitogen-activated protein kinase kinase 2 (Homo sapiens) (UniProt P36507); assay: Inhibition of MAP2K2 (unknown origin) at 100 nM in the presence of ATP by Kinome scan method relative to control
[14] = biological target: Mitogen-activated protein kinase 8 (Homo sapiens) (UniProt P45983); assay: Inhibition of MAPK8 (unknown origin) at 1000 nM in the presence of ATP by Kinome scan method relative to control
Mitogen-activated protein kinase 8 (Homo sapiens), sequence (P45983 whole entry): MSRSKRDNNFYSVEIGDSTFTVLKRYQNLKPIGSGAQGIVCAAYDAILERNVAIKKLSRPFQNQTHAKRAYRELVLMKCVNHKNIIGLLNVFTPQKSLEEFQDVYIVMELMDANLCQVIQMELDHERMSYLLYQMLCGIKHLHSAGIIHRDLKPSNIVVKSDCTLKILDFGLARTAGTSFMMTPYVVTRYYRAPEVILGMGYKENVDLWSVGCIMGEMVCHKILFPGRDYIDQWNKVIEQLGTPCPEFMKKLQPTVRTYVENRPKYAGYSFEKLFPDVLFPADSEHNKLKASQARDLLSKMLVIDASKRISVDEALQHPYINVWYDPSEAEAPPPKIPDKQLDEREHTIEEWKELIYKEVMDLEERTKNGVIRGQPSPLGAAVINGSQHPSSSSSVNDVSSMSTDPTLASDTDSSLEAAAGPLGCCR

[15] = biological target: Serine/threonine-protein kinase PLK1 (Homo sapiens) (UniProt P53350); assay: Inhibition of PLK1 (unknown origin) at 1000 nM in the presence of ATP by Kinome scan method relative to control
[16] = biological target: cAMP-dependent protein kinase catalytic subunit alpha (Homo sapiens) (UniProt P17612); assay: Inhibition of PRKACA (unknown origin) at 100 nM in the presence of ATP by Kinome scan method relative to control
[17] = biological target: Protein kinase C theta type (Homo sapiens) (UniProt Q04759); assay: Inhibition of PRKCQ (unknown origin) at 1000 nM in the presence of ATP by Kinome scan method relative to control
Protein kinase C theta type (Homo sapiens), sequence (Q04759 whole entry, looked up): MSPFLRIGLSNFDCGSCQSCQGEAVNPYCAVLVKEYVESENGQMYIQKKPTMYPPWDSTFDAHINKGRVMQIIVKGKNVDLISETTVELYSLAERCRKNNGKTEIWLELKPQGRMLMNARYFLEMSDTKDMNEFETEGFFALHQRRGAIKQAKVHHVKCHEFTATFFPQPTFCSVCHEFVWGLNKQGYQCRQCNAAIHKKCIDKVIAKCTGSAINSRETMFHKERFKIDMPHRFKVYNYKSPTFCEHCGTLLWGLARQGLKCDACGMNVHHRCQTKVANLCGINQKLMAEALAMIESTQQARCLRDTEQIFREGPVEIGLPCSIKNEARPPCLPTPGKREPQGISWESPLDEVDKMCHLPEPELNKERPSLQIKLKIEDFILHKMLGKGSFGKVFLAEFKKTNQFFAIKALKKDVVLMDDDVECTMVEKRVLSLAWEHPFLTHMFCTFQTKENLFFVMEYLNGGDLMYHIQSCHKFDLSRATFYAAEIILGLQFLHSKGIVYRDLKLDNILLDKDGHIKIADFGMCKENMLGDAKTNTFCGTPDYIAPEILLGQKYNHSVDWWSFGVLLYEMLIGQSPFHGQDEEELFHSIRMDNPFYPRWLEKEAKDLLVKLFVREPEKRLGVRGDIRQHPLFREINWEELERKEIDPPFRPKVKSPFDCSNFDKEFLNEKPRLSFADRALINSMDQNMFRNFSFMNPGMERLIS

[18] = biological target: Focal adhesion kinase 1 (Homo sapiens) (UniProt Q05397); assay: Inhibition of PTK2 (unknown origin) at 1000 nM in the presence of ATP by Kinome scan method relative to control
Focal adhesion kinase 1 (Homo sapiens), sequence (Q05397 2-1052 limits assumed): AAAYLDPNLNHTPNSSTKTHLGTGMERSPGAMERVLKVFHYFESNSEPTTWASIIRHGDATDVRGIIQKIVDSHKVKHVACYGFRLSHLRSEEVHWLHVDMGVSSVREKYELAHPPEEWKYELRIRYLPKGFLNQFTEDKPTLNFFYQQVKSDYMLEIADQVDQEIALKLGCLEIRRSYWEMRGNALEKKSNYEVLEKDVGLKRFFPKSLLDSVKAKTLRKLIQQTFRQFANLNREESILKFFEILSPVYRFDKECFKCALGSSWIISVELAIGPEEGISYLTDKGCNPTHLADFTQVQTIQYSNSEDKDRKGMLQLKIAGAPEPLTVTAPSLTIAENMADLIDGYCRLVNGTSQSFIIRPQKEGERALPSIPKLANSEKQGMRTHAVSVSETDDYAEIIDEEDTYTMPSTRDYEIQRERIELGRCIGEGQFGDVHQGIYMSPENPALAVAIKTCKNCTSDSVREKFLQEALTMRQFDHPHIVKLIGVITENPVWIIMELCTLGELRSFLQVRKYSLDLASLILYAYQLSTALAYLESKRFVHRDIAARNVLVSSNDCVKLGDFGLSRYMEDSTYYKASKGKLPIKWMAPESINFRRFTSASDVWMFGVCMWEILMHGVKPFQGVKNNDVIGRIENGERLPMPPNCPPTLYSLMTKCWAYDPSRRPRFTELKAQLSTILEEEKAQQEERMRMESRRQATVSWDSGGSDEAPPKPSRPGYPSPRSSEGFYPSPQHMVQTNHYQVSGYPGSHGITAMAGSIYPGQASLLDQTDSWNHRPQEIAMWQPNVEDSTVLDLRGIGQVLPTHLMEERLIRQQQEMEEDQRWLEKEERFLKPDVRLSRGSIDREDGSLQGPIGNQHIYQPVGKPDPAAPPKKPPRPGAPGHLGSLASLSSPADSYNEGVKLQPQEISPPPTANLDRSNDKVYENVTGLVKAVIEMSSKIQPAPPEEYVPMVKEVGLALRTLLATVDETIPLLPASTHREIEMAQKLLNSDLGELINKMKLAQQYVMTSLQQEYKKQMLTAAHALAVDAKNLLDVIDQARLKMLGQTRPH

[19] = biological target: Proto-oncogene tyrosine-protein kinase receptor Ret (Homo sapiens) (UniProt P07949); assay: Inhibition of RET (unknown origin) at 100 nM in the presence of ATP by Kinome scan method relative to control
[20] = biological target: Proto-oncogene tyrosine-protein kinase Src (Homo sapiens) (UniProt P12931); assay: Inhibition of SRC (unknown origin) at 1000 nM in the presence of ATP by Kinome scan method relative to control
[21] = biological target: Calcium/calmodulin-dependent protein kinase type 1 (Homo sapiens) (UniProt Q14012); assay: Inhibition of CAMK1 (unknown origin) at 1000 nM in the presence of ATP by Kinome scan method relative to control
[22] = biological target: PI3-kinase p110-alpha/p85-alpha (Homo sapiens) (UniProt P27986+P42336); assay: Inhibition of PIK3CA/PIK3R1 (unknown origin) at 100 nM in the presence of ATP by Kinome scan method relative to control; type: protein-complex assay
[23] = biological target: Dual specificity protein kinase CLK1 (Homo sapiens) (UniProt P49759); assay: Inhibition of CLK (unknown origin) in human HCT-116 cells assessed as decrease in SRSF4 phosphorylation level at 0.5 to 1.0 uM incubated for 6 hrs by immunoblot analysis; type: cell-based; settings: dose 0.5-1 µM
Dual specificity protein kinase CLK1 (Homo sapiens), sequence (P49759 whole entry, looked up, canonical isoform): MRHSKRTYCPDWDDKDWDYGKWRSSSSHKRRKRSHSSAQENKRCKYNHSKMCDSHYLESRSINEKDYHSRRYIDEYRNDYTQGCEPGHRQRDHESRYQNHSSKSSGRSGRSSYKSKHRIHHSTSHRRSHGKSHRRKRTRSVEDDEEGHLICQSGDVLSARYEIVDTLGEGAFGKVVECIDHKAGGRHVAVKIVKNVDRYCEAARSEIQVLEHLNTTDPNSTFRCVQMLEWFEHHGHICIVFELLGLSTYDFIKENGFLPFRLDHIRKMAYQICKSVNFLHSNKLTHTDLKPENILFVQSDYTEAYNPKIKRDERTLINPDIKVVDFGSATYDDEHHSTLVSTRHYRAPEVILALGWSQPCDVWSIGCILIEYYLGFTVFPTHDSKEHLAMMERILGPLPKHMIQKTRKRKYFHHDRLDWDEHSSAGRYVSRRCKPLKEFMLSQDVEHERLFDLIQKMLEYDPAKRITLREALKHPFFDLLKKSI

HCT-116 [24] = assay: Induction of cell cycle arrest in human HCT-116 cells assessed as sub G0/G1 phase at 0.5 uM incubated for 6 hrs by flow cytometry analysis (Rvb=1.6%); type: functional
HCT-116 [25] = assay: Induction of cell cycle arrest in human HCT-116 cells assessed as sub G0/G1 phase at 1 uM incubated for 6 hrs by flow cytometry analysis (Rvb=1.6%); type: functional
HCT-116 [26] = assay: Induction of cell cycle arrest in human HCT-116 cells assessed as G0/G1 phase at 0.1 uM incubated for 24 hrs by flow cytometry analysis (Rvb=35.7%); type: functional
HCT-116 [27] = assay: Induction of cell cycle arrest in human HCT-116 cells assessed as G2/M phase at 1 uM incubated for 24 hrs by flow cytometry analysis (Rvb=17.9%); type: functional
HCT-116 [28] = assay: Induction of cell cycle arrest in human HCT-116 cells assessed as G2/M phase at 5 uM incubated for 24 hrs by flow cytometry analysis (Rvb=17.9%); type: functional
HCT-116 [29] = assay: Induction of cell cycle arrest in human HCT-116 cells assessed as G0/G1 phase at 10 uM incubated for 24 hrs by flow cytometry analysis (Rvb=35.7%); type: functional
[30] = biological target: Dual specificity protein kinase CLK1 (Homo sapiens) (UniProt P49759); assay: Inhibition of CLK (unknown origin) in human 184-hTERT cells assessed as induction in alternative splicing effect in S6K skipped exon /canonical form incubated for 6 hrs by RT-PCR analysis; type: cell-based; settings: dose 0.2-5 µM
In short: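 Cells exposed to graded T3 concentrations for 6 h (chosen to avoid cytotoxicity), with a DMSO vehicle control. Total RNA was reverse-transcribed with oligo-dT primers. Targeted splice or conjoined-gene products were quantified by real-time qPCR or by targeted next-generation sequencing. Conjoined-gene isoform expression was normalized to a sequenced housekeeping gene.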

inhibition [4]: 5% | inhibition [5]: 7% | inhibition [6]: -1% | inhibition [7]: 10% | inhibition [8]: -1% | inhibition [9]: -6% | inhibition [10]: -3% | inhibition [11]: 25% | inhibition [12]: 37% | inhibition [13]: 17% | inhibition [14]: 3% | inhibition [15]: 2% | inhibition [16]: -2% | inhibition [17]: 4% | inhibition [18]: -7% | inhibition [19]: -1% | inhibition [20]: 47% | inhibition [21]: 5% | inhibition [22]: 4% | inhibition [23]: Active | inhibition [30]: Dose-Dependent Effect
Compound: CN1CCN(C(=O)C(C)(C)c2ccc(C(=O)Nc3cn4cc(-c5ccncc5)ccc4n3)cc2)CC1 [T3-CLK]
viability at 0.1 µM (HCT-116 [1]): 87.8% | Activity (HCT-116 [2]): 0.69% | viability at 10 µM (HCT-116 [3]): 87.3% | Activity (HCT-116 [24]): 1.6% | Activity (HCT-116 [25]): 1.5% | Activity (HCT-116 [26]): 38.7% | Activity (HCT-116 [27]): 46% | Activity (HCT-116 [28]): 41.2% | Activity (HCT-116 [29]): 21.3%
